pIC50, pKi: −log10 of the molar value. Activity calls are given as the source filed them. No cut-off for these calls is given here.
Key:
[1] = target: T1, Tyrosine-protein phosphatase non-receptor type 22 (Homo sapiens, UniProt Q9Y2R2); test: Inhibition of LYP (unknown origin) at 25 uM using pNPP as substrate relative to control
T1 sequence (Q9Y2R2 whole entry): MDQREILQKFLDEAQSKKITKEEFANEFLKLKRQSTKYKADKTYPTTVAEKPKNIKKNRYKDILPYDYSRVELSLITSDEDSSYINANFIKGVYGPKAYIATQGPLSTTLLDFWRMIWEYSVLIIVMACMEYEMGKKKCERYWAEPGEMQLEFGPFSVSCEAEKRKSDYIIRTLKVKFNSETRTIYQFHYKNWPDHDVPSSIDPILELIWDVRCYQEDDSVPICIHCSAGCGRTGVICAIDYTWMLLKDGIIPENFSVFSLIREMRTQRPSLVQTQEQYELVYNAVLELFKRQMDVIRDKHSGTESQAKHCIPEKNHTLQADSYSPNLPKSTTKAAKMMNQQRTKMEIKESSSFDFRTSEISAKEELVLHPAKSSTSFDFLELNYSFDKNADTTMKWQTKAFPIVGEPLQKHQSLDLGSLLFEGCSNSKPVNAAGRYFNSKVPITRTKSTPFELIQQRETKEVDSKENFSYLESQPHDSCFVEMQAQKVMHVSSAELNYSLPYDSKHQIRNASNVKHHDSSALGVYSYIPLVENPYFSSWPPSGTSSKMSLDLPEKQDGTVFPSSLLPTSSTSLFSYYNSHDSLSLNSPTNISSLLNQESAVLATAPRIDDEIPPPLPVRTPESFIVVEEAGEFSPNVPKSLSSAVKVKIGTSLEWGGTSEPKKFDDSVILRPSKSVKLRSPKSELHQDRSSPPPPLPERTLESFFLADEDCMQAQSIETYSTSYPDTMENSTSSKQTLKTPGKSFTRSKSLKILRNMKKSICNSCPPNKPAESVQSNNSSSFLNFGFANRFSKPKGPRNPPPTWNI

[2] = target: T2, Low molecular weight protein-tyrosine phosphatase A (Mycobacterium tuberculosis, UniProt P9WIA1); test: Inhibition of Mycobacterium tuberculosis PtpA
T2 sequence (P9WIA1 whole entry): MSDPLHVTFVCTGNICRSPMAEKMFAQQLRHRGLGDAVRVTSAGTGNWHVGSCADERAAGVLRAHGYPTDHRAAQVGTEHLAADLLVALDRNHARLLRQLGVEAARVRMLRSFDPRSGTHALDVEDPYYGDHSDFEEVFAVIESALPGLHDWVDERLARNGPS
Summary of the method: (§1)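 Inhibition of the PTP panel, run in three independent experiments. Values are the average of the individual means ± SD.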

[3] = Selectivity index, ratio of IC50 for Mycobacterium tuberculosis PtpB to IC50 for LYP (unknown origin) using pNPP as substrate
[4] = target: T2, Low molecular weight protein-tyrosine phosphatase A; test: Non-competitive inhibition of Mycobacterium tuberculosis PtpA assessed as inhibition constant using varying level of pNPP as substrate by Lineweaver-Burk plot analysis
[5] = target: T3, Tyrosine-protein phosphatase non-receptor type 12 (Homo sapiens, UniProt Q05209); test: Inhibition of PTP-PEST (unknown origin); summary of the method: as §1
T3 sequence (Q05209 whole entry): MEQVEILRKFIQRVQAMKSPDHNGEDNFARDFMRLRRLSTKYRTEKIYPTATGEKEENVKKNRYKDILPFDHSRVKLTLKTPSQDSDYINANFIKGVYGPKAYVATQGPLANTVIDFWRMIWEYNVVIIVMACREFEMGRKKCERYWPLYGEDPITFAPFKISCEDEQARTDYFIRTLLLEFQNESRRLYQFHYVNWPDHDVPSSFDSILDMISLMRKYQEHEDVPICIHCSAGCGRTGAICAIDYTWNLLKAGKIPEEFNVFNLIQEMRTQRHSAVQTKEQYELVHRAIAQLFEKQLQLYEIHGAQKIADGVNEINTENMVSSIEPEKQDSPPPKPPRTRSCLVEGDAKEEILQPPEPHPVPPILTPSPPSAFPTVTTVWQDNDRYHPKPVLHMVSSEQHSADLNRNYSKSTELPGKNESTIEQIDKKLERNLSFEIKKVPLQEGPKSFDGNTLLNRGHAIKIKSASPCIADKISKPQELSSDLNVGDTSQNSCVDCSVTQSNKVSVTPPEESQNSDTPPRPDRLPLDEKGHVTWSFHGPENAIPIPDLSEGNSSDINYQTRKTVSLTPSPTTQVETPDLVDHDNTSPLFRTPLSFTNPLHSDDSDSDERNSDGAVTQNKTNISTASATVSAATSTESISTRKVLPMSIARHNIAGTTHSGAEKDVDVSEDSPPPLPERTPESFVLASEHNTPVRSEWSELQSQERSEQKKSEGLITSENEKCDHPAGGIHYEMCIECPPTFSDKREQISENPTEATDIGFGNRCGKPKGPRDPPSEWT

[6] = target: T3, Tyrosine-protein phosphatase non-receptor type 12; test: Reversible inhibition of PTP-PEST (unknown origin) assessed as enzyme recovery activity by dilution assay relative to control; design: scale not given: the % may be the effect or the level left
Summary of the method: (§2)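 Reversibility tested by preincubation and dilution: enzyme preincubated with inhibitor, then diluted, and recovered phosphatase activity expressed as a percentage of control.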

[7] = target: T4, Tyrosine-protein phosphatase non-receptor type 1 (Homo sapiens, UniProt P18031); test: Inhibition of human PTP1B; summary of the method: as §1
T4 sequence (P18031 whole entry): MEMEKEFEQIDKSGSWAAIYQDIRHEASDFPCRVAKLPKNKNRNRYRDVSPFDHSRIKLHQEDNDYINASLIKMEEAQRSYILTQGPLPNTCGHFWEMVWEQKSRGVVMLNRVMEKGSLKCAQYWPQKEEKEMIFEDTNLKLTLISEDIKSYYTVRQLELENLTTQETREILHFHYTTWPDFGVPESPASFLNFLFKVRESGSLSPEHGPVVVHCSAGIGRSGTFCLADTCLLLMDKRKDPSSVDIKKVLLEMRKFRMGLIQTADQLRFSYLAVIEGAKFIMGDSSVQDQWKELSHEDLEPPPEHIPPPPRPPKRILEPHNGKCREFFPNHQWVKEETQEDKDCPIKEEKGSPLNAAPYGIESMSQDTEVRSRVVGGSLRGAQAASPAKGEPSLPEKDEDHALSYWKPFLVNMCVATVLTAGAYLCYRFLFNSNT

[8] = target: Tyrosine-protein phosphatase YopH (Yersinia enterocolitica) (UniProt P15273); test: Potency index, ratio of chicoric-acid IC50 to test compound IC50 for inhibition of Yersinia enterocolitica YopH
Sequence of Tyrosine-protein phosphatase YopH (Yersinia enterocolitica) (P15273 whole entry): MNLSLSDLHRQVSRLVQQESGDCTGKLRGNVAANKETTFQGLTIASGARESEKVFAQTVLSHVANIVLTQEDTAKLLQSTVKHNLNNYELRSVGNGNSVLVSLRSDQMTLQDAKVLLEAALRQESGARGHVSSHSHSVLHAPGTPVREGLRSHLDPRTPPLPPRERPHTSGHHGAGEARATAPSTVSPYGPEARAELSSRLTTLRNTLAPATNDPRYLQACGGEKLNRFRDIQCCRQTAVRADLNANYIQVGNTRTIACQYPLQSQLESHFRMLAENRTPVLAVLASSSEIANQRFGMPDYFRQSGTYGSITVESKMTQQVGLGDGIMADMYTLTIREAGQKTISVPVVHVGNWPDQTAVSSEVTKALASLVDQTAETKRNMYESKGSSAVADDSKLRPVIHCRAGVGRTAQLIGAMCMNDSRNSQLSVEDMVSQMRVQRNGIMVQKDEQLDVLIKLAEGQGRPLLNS

[9] = target: Tyrosine-protein phosphatase YopH (Yersinia enterocolitica) (UniProt P15273); test: Irreversible inhibition of Yersinia enterocolitica YopH assessed as enzyme recovery activity by dilution assay relative to control; design: scale not given: the % may be the effect or the level left; summary of the method: as §2
Yersinia enterocolitica = test: Antibacterial activity against Yersinia enterocolitica assessed as inhibition of bacterial growth at 8 to 250 uM after 48 hrs relative to control; assay type: functional
[10] = target: Tyrosine-protein phosphatase YopH (Yersinia enterocolitica) (UniProt P15273); test: Binding affinity of Yersinia enterocolitica YopH assessed as protein stabilization by measuring change in melting temperature by thermal denaturation assay
Summary of the method: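 YopH thermal denaturation profile recorded with and without ligand at 50 µM; melting temperature (Tm) compared between the two.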

[11] = Selectivity index, ratio of IC50 for Yersinia enterocolitica YopH to IC50 for LYP (unknown origin) using pNPP as substrate
[12] = Selectivity index, ratio of IC50 for Mycobacterium tuberculosis PtpA to IC50 for LYP (unknown origin) using pNPP as substrate
[13] = target: T5, Low molecular weight protein-tyrosine phosphatase A (Mycobacterium tuberculosis) (UniProt P9WIA1); test: Reversible inhibition of Mycobacterium tuberculosis PtpA assessed as enzyme recovery activity by dilution assay relative to control; design: scale not given: the % may be the effect or the level left; summary of the method: as §2
T5 sequence (whole entry): T2 sequence (P9WIA1 whole entry)

[14] = Selectivity index, ratio of IC50 for human PTP1B to IC50 for LYP (unknown origin) using pNPP as substrate
[15] = target: T1, Tyrosine-protein phosphatase non-receptor type 22; test: Reversible inhibition of LYP (unknown origin) assessed as enzyme recovery activity by dilution assay relative to control; design: scale not given: the % may be the effect or the level left; summary of the method: as §2
[16] = target: T3, Tyrosine-protein phosphatase non-receptor type 12; test: Competitive inhibition of PTP-PEST (unknown origin) assessed as inhibition constant using varying level of pNPP as substrate by Lineweaver-Burk plot analysis
[17] = target: T6, Phosphotyrosine protein phosphatase (Mycobacterium tuberculosis, UniProt A0A045ISB3); test: Inhibition of Mycobacterium tuberculosis PtpB; summary of the method: as §1
T6 sequence (A0A045ISB3 whole entry): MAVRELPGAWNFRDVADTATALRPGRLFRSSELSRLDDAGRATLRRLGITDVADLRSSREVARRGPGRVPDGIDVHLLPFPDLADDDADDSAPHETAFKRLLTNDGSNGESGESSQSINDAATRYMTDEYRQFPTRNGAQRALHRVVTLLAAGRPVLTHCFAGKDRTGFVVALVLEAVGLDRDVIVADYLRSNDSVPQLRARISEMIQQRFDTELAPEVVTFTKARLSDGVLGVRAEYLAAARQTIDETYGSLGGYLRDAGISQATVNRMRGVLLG

[18] = target: T7, Tyrosine-protein phosphatase YopH (Yersinia enterocolitica, UniProt P15273); test: Inhibition of Yersinia enterocolitica YopH; summary of the method: as §1
T7 sequence (P15273 whole entry): as the sequence (P15273 whole entry) above

[19] = target: T7, Tyrosine-protein phosphatase YopH; test: Non-competitive inhibition of Yersinia enterocolitica YopH assessed as inhibition constant using varying level of pNPP as substrate by Lineweaver-Burk plot analysis
[20] = target: T4, Tyrosine-protein phosphatase non-receptor type 1; test: Reversible inhibition of human PTP1B assessed as enzyme recovery activity by dilution assay relative to control; design: scale not given: the % may be the effect or the level left; summary of the method: as §2
[21] = target: T6, Phosphotyrosine protein phosphatase; test: Competitive inhibition of Mycobacterium tuberculosis PtpB assessed as inhibition constant using varying level of pNPP as substrate by Lineweaver-Burk plot analysis
[22] = target: T8, Phosphotyrosine protein phosphatase (Mycobacterium tuberculosis) (UniProt A0A045ISB3); test: Reversible inhibition of Mycobacterium tuberculosis PtpB assessed as enzyme recovery activity by dilution assay relative to control; design: scale not given: the % may be the effect or the level left; summary of the method: as §2
T8 sequence (whole entry): T6 sequence (A0A045ISB3 whole entry)

[23] = target: T1, Tyrosine-protein phosphatase non-receptor type 22; test: Competitive inhibition of LYP (unknown origin) assessed as inhibition constant using varying level of pNPP as substrate by Lineweaver-Burk plot analysis
[24] = Selectivity index, ratio of IC50 for PTP-PEST (unknown origin) to IC50 for LYP (unknown origin) using pNPP as substrate; details: human
[25] = target: Tyrosine-protein phosphatase YopH (Yersinia enterocolitica) (UniProt P15273); test: Binding affinity of Yersinia enterocolitica YopH assessed as structural changes in protein by measuring emission spectra by fluorescence assay
Summary of the method: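 Intrinsic fluorescence emission spectrum of YopH (λmax 328 nm) recorded in the presence of ligand; quenching and any shift in λmax monitored as the read-out for structural change.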

[26] = target: T1, Tyrosine-protein phosphatase non-receptor type 22; test: Inhibition of LYP (unknown origin) using pNPP as substrate
[27] = target: T4, Tyrosine-protein phosphatase non-receptor type 1; test: Non-competitive inhibition of human PTP1B assessed as inhibition constant using varying level of pNPP as substrate by Lineweaver-Burk plot analysis

SMILES: O=C(O)c1ccc(/C=C/C(=O)c2cccc(O)c2)cc1
- inhibition at 25 µM [1]: 7.9%

SMILES: O=C(O)c1ccc(/C=C/C(=O)c2ccc(F)cc2)cc1
- inhibition at 25 µM [1]: 11.4%

SMILES: COc1cccc(C(=O)/C=C/c2ccc(C(=O)O)cc2)c1
- inhibition at 25 µM [1]: 6.8%

SMILES: COc1cc(C(=O)/C=C/c2ccc(C(=O)O)cc2)ccc1O
- inhibition at 25 µM [1]: 9.1%

SMILES: O=C(O)c1ccc(/C=C/C(=O)c2ccccc2O)cc1
- inhibition at 25 µM [1]: 11.7%

SMILES: O=C(O)c1ccc(/C=C/C(=O)c2cccc([N+](=O)[O-])c2)cc1
- pIC50 [2]: 5.52
- Ratio IC50 [3]: 0.19
- pKi [4]: 6.10
- pIC50 [5]: 4.96
- Activity [6]: 71%
- pIC50 [7]: 5.49
- Ratio IC50 [8]: 145
- Activity [9]: 10%
- inhibition (INH) (Yersinia enterocolitica): 20%
- ΔTm [10]: 1.5 °C
- Ratio IC50 [11]: 0.22
- Ratio IC50 [12]: 0.26
- Activity [13]: 76%
- Ratio IC50 [14]: 0.28
- Activity [15]: 76%
- pKi [16]: 6.00
- pIC50 [17]: 5.64
- pIC50 [18]: 5.59
- pKi [19]: 6.00
- Activity [20]: 45%
- pKi [21]: 6.40
- Activity [22]: 81%
- pKi [23]: 5.72
- Ratio IC50 [24]: 0.94
- Activity [25]: inactive
- pIC50 [26]: 4.94
- inhibition at 25 µM [1]: 57.9%
- pKi [27]: 5.85

SMILES: O=C(O)c1ccc(/C=C/C(=O)c2ccc(Br)cc2)cc1
- inhibition at 25 µM [1]: 15.7%

SMILES: COc1cc(OC)cc(C(=O)/C=C/c2ccc(C(=O)O)cc2)c1
- inhibition at 25 µM [1]: 4.6%

SMILES: COc1ccccc1C(=O)/C=C/c1ccc(C(=O)O)cc1
- inhibition at 25 µM [1]: 13%

SMILES: O=C(O)c1ccc(/C=C/C(=O)c2ccccc2)cc1
- inhibition at 25 µM [1]: 4.2%

— ChEMBL document CHEMBL4622949, “A chalcone derivative binds a putative allosteric site of YopH: Inhibition of a virulence factor of Yersinia” (Bioorg Med Chem Lett, 2020)
